Source: PubChem
Shown are actives, neighbours in structure and some others; about 1.3% of the full set was active somewhere.
proCasp3 act – activators of human procaspase-3 D3A mutant, primary screen, biochemical, absorbance, PC-3 D3A mutant, single concentration | Caspase-3 (Homo sapiens), P42574 | activation, % at 8.5 µM | 330,000 compounds, 0.11% hits | recombinant procaspase-3 D3A, Ac-DEVD-pNA absorbance 405 nm;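 active means activation above the mean of all tested compounds plus 3 SD, cut at about 21% in these data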;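 further: 0% = DMSO alone and 100% = DMSO wells spiked with extra 5 µM PC-3 D3A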
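Test system: Procaspase-3 D3A mutant, all three cleavage aspartates alanine | Dosing: Single dose, 8.5 µM nominal compound, 0.8% DMSO | Schedule: 1 h preincubation, 2 h reaction | Technique: 405 nm absorbance of p-nitroaniline, reads at 0 and 120 min | Repeats: One well per compound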
proCasp7 act – procaspase-7 activators, primary screen, counter-screen for procaspase-3 activator project, biochemical, absorbance, HTS, human; AID 463210, 2010; recombinant procaspase-7, Ac-DEVD-pNA absorbance 405 nm; D23A/D198A/D206A triple mutant, cannot self-cleave; scale: DMSO 0, 5 µM enzyme 100; 330,000 compounds, 0.093% hits; activation, % at 8.5 µM;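 active means percent activation above the screen-wide mean plus 3 SD, cut at about 25% in these data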
Target sequence (P55210 whole entry D23A/D198A/D206A): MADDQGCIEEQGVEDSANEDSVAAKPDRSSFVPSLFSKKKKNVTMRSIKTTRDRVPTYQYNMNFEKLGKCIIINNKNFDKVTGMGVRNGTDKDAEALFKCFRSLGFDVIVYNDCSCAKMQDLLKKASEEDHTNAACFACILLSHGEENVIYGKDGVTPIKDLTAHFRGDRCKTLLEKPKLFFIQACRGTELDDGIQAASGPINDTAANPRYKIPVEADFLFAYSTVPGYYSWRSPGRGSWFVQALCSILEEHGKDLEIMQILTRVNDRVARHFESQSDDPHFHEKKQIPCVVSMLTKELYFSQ
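System: Procaspase-7 triple mutant (PC-7 D3A); measure: % activation from two-timepoint absorbance difference, scaled to controls; times: 1 h compound preincubation, 2 h substrate cleavage, 25 °C; also added: Ac-DEVD-pNA substrate, 400 µM as added; measured by: Epi-absorbance of released pNA at 405 nm, two timepoints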
Hep lipid drop – inhibitors of hepatocyte lipid droplet formation, primary screen, imaging, high-throughput imaging, BODIPY stain | AML12 mouse hepatocytes, oleate lipid droplets | inhibition, % at 6.5 µM | 240,000 compounds, 0.4% hits;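 active means lipid droplet intensity inhibited by at least 50%, with more than 500 cells counted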
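Assay system: AML12 hepatocytes (mouse) / Also added: 100 µM oleic acid challenge / Times: overnight treatment with compound plus oleate / Detection: high-content imaging of BODIPY-stained droplets and DAPI nuclei / Evaluation: % inhibition of lipid droplet signal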
GRK2 aptamer HTS – compounds blocking aptamer binding on GRK2 – biochemical, human GRK2, bead flow cytometry, HTS, primary screen; Beta-adrenergic receptor kinase 1 (Homo sapiens), P25098; FAM-aptamer displacement from GRK2; inhibition of aptamer binding, % at 10 µM; 330,000 compounds, 0.59% hits;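 active means inhibition of aptamer binding above 40%, roughly 3 SD of noise, on plates passing a quality check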;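 further: median bead fluorescence of bound FAM aptamer so fluorescent compounds give negative values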
VLA-4 inh – inhibition in human VLA-4 binding assay, primary screen, VLA-4 allosteric modulator project, MLPCN library, flow cytometry, VLA-4 expressing cells. Integrin alpha-4 (Homo sapiens), P13612. ligand binding flow cytometry. inhibition, % (about 7 µM as worked out from the volumes in the protocol). 330,000 compounds, 0.2% hits. AID 2557, 2010; in the data active means inhibition above about 50%
JMJD2C inh – inhibitors of GASC-1 histone demethylase, primary screen, biochemical, fluorescence, DELFIA europium. Lysine-specific demethylase 4C (Homo sapiens), Q9H3R0. GST-JMJD2C(1-420) H3K9me3 demethylation. inhibition, % at 2.35 µM. 330,000 compounds, 0.069% hits. AID 2099, 2009;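 active means more than half of a compound's replicate wells show inhibition beyond 50%, single wells judged on their own value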;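 further: signal counts dimethyl H3K9 product captured on neutravidin plate; 0% = median of DMSO wells and 100% = 0.3 times that DMSO median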
Target sequence (Q9H3R0 1-420 limits assumed): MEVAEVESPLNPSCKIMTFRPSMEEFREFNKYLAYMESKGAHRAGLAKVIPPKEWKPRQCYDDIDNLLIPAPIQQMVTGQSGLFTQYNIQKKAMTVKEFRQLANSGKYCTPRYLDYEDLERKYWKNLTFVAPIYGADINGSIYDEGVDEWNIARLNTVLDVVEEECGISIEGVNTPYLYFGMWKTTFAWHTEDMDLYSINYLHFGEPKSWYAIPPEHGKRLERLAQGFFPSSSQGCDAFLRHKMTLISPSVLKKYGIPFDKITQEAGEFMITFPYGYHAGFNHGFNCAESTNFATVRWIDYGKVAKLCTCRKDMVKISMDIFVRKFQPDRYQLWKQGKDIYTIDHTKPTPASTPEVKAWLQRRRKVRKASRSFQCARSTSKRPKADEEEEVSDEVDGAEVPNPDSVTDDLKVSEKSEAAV
Hep lipid conf – hepatocyte lipid droplet accumulation inhibitors, confirmation, imaging, AML12 mouse hepatocytes, single concentration, high-content | shares compounds with Hep lipid drop | BODIPY lipid droplet imaging; droplets induced with 100 µM oleic acid | inhibition, % at 5.2 µM | 870 compounds, 65% hits;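 active means inhibition of lipid droplet metric at least 50%, with more than 300 cells in each of four replicates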;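 further: plate controls were DMSO with oleic acid for no effect and 5 µM Triacsin-C for full effect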
AML12 tox img – AML12 hepatocyte cytotoxicity, counter-screen for hepatic lipid droplet formation project, imaging, DAPI nuclear morphology imaging. shares compounds with Hep lipid drop. AML12 mouse hepatocytes; stronger effect = higher value; cells fed 100 µM oleate overnight. z-score at 5 µM. 870 compounds, 3% hits. AID 463200, 2010; in the data active means z-score above about 6.3;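 further: compound exposure lasted overnight at 37 °C before fixation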
AML12 tox conf – AML12 hepatocyte cytotoxicity, confirmation, cytotoxicity control for hepatic lipid droplet formation project, cell-based, single concentration | shares compounds with Hep lipid drop | AML12 mouse hepatocyte viability, ATP luminescence; cells loaded with 100 µM oleic acid | cytotoxicity, % at 50 µM | 530 tested, under 10 active;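 active means cytotoxicity above 50% in each of four replicates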;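 further: compound exposure lasted overnight at 37 °C before the ATP read; 0% = DMSO-treated cells and 100% = wells with no cells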
Numbers without * were called inactive; i = inactive; nt = no result given.

SMILES | proCasp3 act | proCasp7 act | Hep lipid drop | GRK2 aptamer HTS | VLA-4 inh | JMJD2C inh | Hep lipid conf | AML12 tox img | others
CCOc1ccc(CCNC(=O)COC(=O)c2cc(OC)cc(OC)c2)cc1OCC | -10 | 2 | 61* | 2 | 2 | -13 | 94* | -0.87 | AML12 tox conf=7
CCCCCCc1cc2cc(C(N)=O)c(=N)oc2cc1O | 1 | 2 | nt | 2 | -10 | -16 | nt | nt
COc1ccc(C2c3[nH]c4ccccc4c3C[C@H]3C(=O)N(C4CCN(Cc5ccccc5)CC4)CC(=O)N23)c(OC)c1 (stereo partly specified) | -1 | 7 | 25 | 0 | 2 | 7 | nt | nt
O=C(O)c1cccc(Nc2ccncc2[N+](=O)[O-])c1 | 4 | -9 | 3 | 0 | i | -12 | nt | nt
COc1ccc(/C=C(\NC(=O)c2cccs2)C(=O)Nc2cccc3ccccc23)cc1OC | -10 | 8 | 84* | 1 | -25 | -15 | 102* | 0.16 | AML12 tox conf=8
Cc1c(NC(=O)c2c(F)cccc2F)c(=O)n(-c2ccccc2)n1C | 9 | -5 | nt | 0 | 2 | 0 | nt | nt
COc1ccc(NC(=O)CCC(=O)Nc2cc(OC)c(NC(=O)c3cccs3)cc2OC)cc1 | 4 | 2 | 71* | 1 | 4 | -2 | 109* | 0.035 | AML12 tox conf=9
CCOc1ccc2c(c1)-c1c(ssc1=S)C(C)(C)N2C(=O)CSC1=NCCS1 | -2 | 0 | 54* | 0 | -7 | -1 | 13 | 0.2
Cc1ccc2nc(SCC(=O)Nc3cccc(Cl)c3)nc(=O)n2c1 | 5 | 13 | nt | 1 | -4 | -1 | nt | nt
CCCOc1ccc(/C=N/Nc2ccccc2[N+](=O)[O-])c(OCCC)c1 | 14 | 1 | 81* | 2 | 15 | 42 | 113* | -0.49 | AML12 tox conf=7
COc1ccc(NC(=O)CN2C(=O)NC(c3ccccc3)(c3ccccc3)C2=O)cc1OC | 1 | 5 | 105* | 3 | -3 | -26 | 103* | -0.13 | AML12 tox conf=2
COc1ccc2ccc(C(C)(C(C)=O)C(=O)OC(C)C)cc2c1 (stereo unspecified) | -5 | 2 | nt | 0 | 25 | 7 | nt | nt
O=c1c2cc(Br)ccc2nc2n1CCCCC2 | 4 | 3 | nt | 4 | -3 | 112 | nt | nt
C#C[C@]1(O)CC[C@H]2[C@@H]3CCc4cc(OC)ccc4[C@H]3CC[C@@]21C | 4 | -2 | 10 | 0 | -7 | 22 | nt | nt
Clc1ccc(-c2csc(NNC3=NCCCCC3)n2)cc1 | -11 | -11 | nt | 0 | 30 | 0 | nt | nt
COc1ccc2c(c1)c(CC(=O)Nc1nnc(C3CC3)s1)c(C)n2C(=O)c1ccc(Cl)cc1 | -7 | 6 | 3 | 1 | 6 | 31 | nt | nt
CCCn1nc2cc(C(=O)NCc3ccc(OC(F)(F)F)cc3)ccc2c1OCC | 7 | 0 | 67* | nt | nt | 6 | 98* | -0.66 | AML12 tox conf=6
O=C(NC(=S)NN1CCCCC1c1cccnc1)c1ccc(Cl)cc1Cl (stereo unspecified) | -6 | -6 | 10 | 0 | 10 | -2 | nt | nt
CCOc1ccc(C(=O)OCC(=O)Nc2nc(OC)cc(OC)n2)cc1OCC | -12 | 2 | 64* | 0 | 9 | -34 | 102* | -0.56 | AML12 tox conf=15
CC(C)c1ccccc1-n1c(SCC(=O)c2ccc3c(c2)NC(=O)CO3)nc2ccccc2c1=O | 6 | -1 | 54* | 0 | 5 | 19 | 59 | -1.3 | AML12 tox conf=3
COc1ccc(CCNC(=O)CC(C)(C)CC2=NS(=O)(=O)c3ccccc3N2)cc1OC | 3 | -5 | -10 | 0 | 3 | -4 | nt | nt
COc1ccc(C(=O)C[n+]2cn(C(F)F)c3ccccc32)c(F)c1 | -2 | 6 | 5 | 0 | 11 | 38 | nt | nt
COc1ccc2cc1Oc1ccc(cc1)C[C@H]1c3c(cc(OC)c4c3Oc3c(ccc5c3[C@H](C2)N(C)CC5)O4)CCN1C | 9 | -4 | nt | 0 | 14 | -12 | nt | nt
Cc1ccc2nc(=O)c(NNc3ccccc3)cnc2c1 | -6 | -6 | 52* | 4 | 2 | 9 | 59 | 3.8 | AML12 tox conf=46
CCOc1ccccc1NC(=O)CCCNC(=O)Cn1cnc2sc(C)c(C)c2c1=O | 9 | 3 | 59* | nt | 0 | -7 | 64 | -0.053 | AML12 tox conf=9
SMILES | proCasp3 act | proCasp7 act | Hep lipid drop | GRK2 aptamer HTS | VLA-4 inh | JMJD2C inh | Hep lipid conf | AML12 tox img | others
CCCC1(c2ccccc2)NC(=O)N(CC(=O)Nc2cc(C)ccc2OC)C1=O (stereo unspecified) | 0 | -8 | 56* | 1 | 6 | -9 | 87* | -0.48 | AML12 tox conf=13
Cc1ccc2nc(-c3ccc(NC(=O)CSc4ccccc4)cc3)[nH]c2c1 | -2 | -7 | 8 | 0 | 6 | 38 | nt | nt
CCN(C(=O)COC(=O)CSc1ccc(F)cc1)c1c(N)n(Cc2ccccc2)c(=O)[nH]c1=O | 0 | -3 | nt | 7 | -4 | 3 | nt | nt
O=[N+]([O-])c1ccccc1N/N=C\c1ccccc1Cl | -9 | 8 | 59* | 1 | 0 | 34 | 34 | 0.24
CCOc1cc(/C=C/C(=O)c2ccc(OC)c(CN3CCOCC3)c2)cc(Br)c1O | 1 | -8 | -2 | 2 | -18 | -1 | nt | nt
NC(=O)N/N=C/c1ccc(-c2ccc([N+](=O)[O-])cc2)o1 | -7 | -1 | 55* | 4 | 2 | 3 | -4 | 0.24
CCCNS(=O)(=O)c1ccc(CCC(=O)Nc2cc(Cl)ccc2Oc2ccccc2)cc1 | nt | nt | 63* | nt | nt | 5 | 93* | -0.022 | AML12 tox conf=38
O=C(c1ccco1)N1CCN(C(=O)c2cc(-c3ccccc3)nc3ccccc23)CC1 | 9 | 4 | nt | 0 | -3 | 3 | nt | nt
